ChEMBL document CHEMBL2086252, “Syntheses and evaluation of anticonvulsant activity of novel branched alkyl carbamates” (J Med Chem, 2012)
Activity calls are given as the source filed them.

Key:
Rattus norvegicus [1] = experiment: Anticonvulsant activity in ip dosed Sprague-Dawley albino rat assessed as protection against pilocarpine-induced status epilepticus after 0.5 hrs; assay type: functional
In short: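 Pilocarpine status epilepticus model in rats. Number and severity of convulsive seizures were observed behaviourally.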

Mus musculus [2] = experiment: Anticonvulsant activity in albino CF1 mouse assessed as protection against subcutaneous metrazol-induced seizures at 30 mg/kg, ip after 0.5 hrs; assay type: functional, organism-based; set-up: dose 30 mg/kg
In short: (§1)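 Mice dosed ip at 30, 100 or 300 mg/kg, then tested 0.5 h and 4 h after administration in the MES or scMet test. Protection was recorded as animals protected over animals tested. Neurotoxicity was recorded as motor impairment or sedation, as animals affected over animals tested.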

Mus musculus [3] = experiment: Anticonvulsant activity in albino CF1 mouse assessed as protection against subcutaneous metrazol-induced seizures at 100 mg/kg, ip after 0.5 hrs; assay type: functional, organism-based; set-up: dose 100 mg/kg; in short: as §1
Mus musculus [4] = experiment: Anticonvulsant activity in albino CF1 mouse assessed as protection against subcutaneous metrazol-induced seizures at 300 mg/kg, ip after 0.5 hrs; assay type: functional, organism-based; set-up: dose 300 mg/kg; in short: as §1
Mus musculus [5] = experiment: Anticonvulsant activity in albino CF1 mouse assessed as protection against subcutaneous metrazol-induced seizures at 30 mg/kg, ip after 4 hrs; assay type: functional, organism-based; set-up: dose 30 mg/kg; in short: as §1
Mus musculus [6] = experiment: Anticonvulsant activity in albino CF1 mouse assessed as protection against subcutaneous metrazol-induced seizures at 100 mg/kg, ip after 4 hrs; assay type: functional, organism-based; set-up: dose 100 mg/kg; in short: as §1
Mus musculus [7] = experiment: Anticonvulsant activity in albino CF1 mouse assessed as protection against subcutaneous metrazol-induced seizures at 300 mg/kg, ip after 4 hrs; assay type: functional, organism-based; set-up: dose 300 mg/kg; in short: as §1
Mus musculus [8] = experiment: Anticonvulsant activity in albino CF1 mouse assessed as protection against maximal electroshock-induced seizures at 30 mg/kg, ip after 0.5 hrs; assay type: functional, organism-based; set-up: dose 30 mg/kg; in short: as §1
Mus musculus [9] = experiment: Anticonvulsant activity in albino CF1 mouse assessed as protection against maximal electroshock-induced seizures at 300 mg/kg, ip after 0.5 hrs; assay type: functional, organism-based; set-up: dose 300 mg/kg; in short: as §1
Mus musculus [10] = experiment: Anticonvulsant activity in albino CF1 mouse assessed as protection against maximal electroshock-induced seizures at 30 mg/kg, ip after 4 hrs; assay type: functional, organism-based; set-up: dose 30 mg/kg; in short: as §1
Mus musculus [11] = experiment: Anticonvulsant activity in albino CF1 mouse assessed as protection against maximal electroshock-induced seizures at 100 mg/kg, ip after 4 hrs; assay type: functional, organism-based; set-up: dose 100 mg/kg; in short: as §1
Mus musculus [12] = experiment: Anticonvulsant activity in albino CF1 mouse assessed as protection against maximal electroshock-induced seizures at 300 mg/kg, ip after 4 hrs; assay type: functional, organism-based; set-up: dose 300 mg/kg; in short: as §1
Mus musculus [13] = experiment: Neurotoxicity in albino CF1 mouse assessed as minimal motor impairment at 30 mg/kg, ip after 0.5 hrs by rotarod test; assay type: toxicity, organism-based; set-up: dose 30 mg/kg, route intraperitoneal; settings: in vivo; in short: as §1
Mus musculus [14] = experiment: Neurotoxicity in albino CF1 mouse assessed as minimal motor impairment at 100 mg/kg, ip after 0.5 hrs by rotarod test; assay type: toxicity, organism-based; set-up: dose 100 mg/kg, route intraperitoneal; settings: in vivo; in short: as §1
Mus musculus [15] = experiment: Neurotoxicity in albino CF1 mouse assessed as minimal motor impairment at 300 mg/kg, ip after 0.5 hrs by rotarod test; assay type: toxicity, organism-based; set-up: dose 300 mg/kg, route intraperitoneal; settings: in vivo; in short: as §1
Mus musculus [16] = experiment: Neurotoxicity in albino CF1 mouse assessed as minimal motor impairment at 30 mg/kg, ip after 4 hrs by rotarod test; assay type: toxicity, organism-based; set-up: dose 30 mg/kg, route intraperitoneal; settings: in vivo; in short: as §1
Mus musculus [17] = experiment: Neurotoxicity in albino CF1 mouse assessed as minimal motor impairment at 100 mg/kg, ip after 4 hrs by rotarod test; assay type: toxicity, organism-based; set-up: dose 100 mg/kg, route intraperitoneal; settings: in vivo; in short: as §1
Mus musculus [18] = experiment: Neurotoxicity in albino CF1 mouse assessed as minimal motor impairment at 300 mg/kg, ip after 4 hrs by rotarod test; assay type: toxicity, organism-based; set-up: dose 300 mg/kg, route intraperitoneal; settings: in vivo; in short: as §1
Rattus norvegicus [19] = experiment: Anticonvulsant activity in Sprague-Dawley albino rat assessed as protection against maximal electroshock-induced seizures at 30 mg/kg, po after 15 mins; assay type: functional, organism-based; set-up: dose 30 mg/kg
In short: (§2)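 Rats dosed orally. Anti-MES protection was scored as animals protected over animals tested at each time after dosing. Neurotoxicity was scored as motor impairment or sedation, as animals affected over animals tested.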

Rattus norvegicus [20] = experiment: Anticonvulsant activity in Sprague-Dawley albino rat assessed as protection against maximal electroshock-induced seizures at 30 mg/kg, po after 30 mins; assay type: functional, organism-based; set-up: dose 30 mg/kg; in short: as §2
Rattus norvegicus [21] = experiment: Anticonvulsant activity in Sprague-Dawley albino rat assessed as protection against maximal electroshock-induced seizures at 30 mg/kg, po after 1 hr; assay type: functional, organism-based; set-up: dose 30 mg/kg; in short: as §2
Rattus norvegicus [22] = experiment: Anticonvulsant activity in Sprague-Dawley albino rat assessed as protection against maximal electroshock-induced seizures at 30 mg/kg, po after 2 hrs; assay type: functional, organism-based; set-up: dose 30 mg/kg; in short: as §2
Rattus norvegicus [23] = experiment: Anticonvulsant activity in Sprague-Dawley albino rat assessed as protection against maximal electroshock-induced seizures at 30 mg/kg, po after 4 hrs; assay type: functional, organism-based; set-up: dose 30 mg/kg; in short: as §2
Rattus norvegicus [24] = experiment: Neurotoxicity in Sprague-Dawley albino rat assessed as minimal motor impairment at 30 mg/kg, po by rotarod test; assay type: toxicity, organism-based; set-up: dose 30 mg/kg, route oral; settings: in vivo; in short: as §2
Rattus norvegicus [25] = experiment: Neurotoxicity in pilocarpine-induced status epilepticus Sprague-Dawley albino rat model assessed as minimal motor impairment at 300 mg/kg, ip after 0.25 hr by rotarod test; assay type: toxicity, organism-based; set-up: dose 300 mg/kg, route intraperitoneal; settings: in vivo
In short: (§3)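 Rat pilocarpine status epilepticus model: test carbamate given at 0 or 30 min after the first observed Racine stage 3 motor seizure, which marks SE onset. Neurotoxicity was scored within the same model.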

Rattus norvegicus [26] = experiment: Neurotoxicity in pilocarpine-induced status epilepticus Sprague-Dawley albino rat model assessed as minimal motor impairment at 300 mg/kg, ip after 0.5 hrs by rotarod test; assay type: toxicity, organism-based; set-up: dose 300 mg/kg, route intraperitoneal; settings: in vivo; in short: as §3
Rattus norvegicus [27] = experiment: Neurotoxicity in pilocarpine-induced status epilepticus Sprague-Dawley albino rat model assessed as minimal motor impairment at 100 mg/kg, ip after 1 hr by rotarod test; assay type: toxicity, organism-based; set-up: dose 100 mg/kg, route intraperitoneal; settings: in vivo
Rattus norvegicus [28] = experiment: Neurotoxicity in pilocarpine-induced status epilepticus Sprague-Dawley albino rat model assessed as minimal motor impairment at 300 mg/kg, ip after 1 hr by rotarod test; assay type: toxicity, organism-based; set-up: dose 300 mg/kg, route intraperitoneal; settings: in vivo; in short: as §3
Rattus norvegicus [29] = experiment: Neurotoxicity in pilocarpine-induced status epilepticus Sprague-Dawley albino rat model assessed as minimal motor impairment at 100 mg/kg, ip after 2 hrs by rotarod test; assay type: toxicity, organism-based; set-up: dose 100 mg/kg, route intraperitoneal; settings: in vivo
Rattus norvegicus [30] = experiment: Neurotoxicity in pilocarpine-induced status epilepticus Sprague-Dawley albino rat model assessed as minimal motor impairment at 300 mg/kg, ip after 2 hrs by rotarod test; assay type: toxicity, organism-based; set-up: dose 300 mg/kg, route intraperitoneal; settings: in vivo; in short: as §3
Rattus norvegicus [31] = experiment: Neurotoxicity in pilocarpine-induced status epilepticus Sprague-Dawley albino rat model assessed as minimal motor impairment at 100 mg/kg, ip after 4 hrs by rotarod test; assay type: toxicity, organism-based; set-up: dose 100 mg/kg, route intraperitoneal; settings: in vivo
Rattus norvegicus [32] = experiment: Neurotoxicity in pilocarpine-induced status epilepticus Sprague-Dawley albino rat model assessed as minimal motor impairment at 300 mg/kg, ip after 4 hrs by rotarod test; assay type: toxicity, organism-based; set-up: dose 300 mg/kg, route intraperitoneal; settings: in vivo; in short: as §3
Mus musculus [33] = experiment: Anticonvulsant activity in albino CF1 mouse assessed as protection against maximal electroshock-induced seizures at 100 mg/kg, ip after 0.5 hrs; assay type: functional, organism-based; set-up: dose 100 mg/kg; in short: as §1
Rattus norvegicus [34] = experiment: Neurotoxicity in pilocarpine-induced status epilepticus Sprague-Dawley albino rat model assessed as minimal motor impairment at 100 mg/kg, ip after 0.25 hr by rotarod test; assay type: toxicity, organism-based; set-up: dose 100 mg/kg, route intraperitoneal; settings: in vivo
Rattus norvegicus [35] = experiment: Neurotoxicity in pilocarpine-induced status epilepticus Sprague-Dawley albino rat model assessed as minimal motor impairment at 100 mg/kg, ip after 0.5 hrs by rotarod test; assay type: toxicity, organism-based; set-up: dose 100 mg/kg, route intraperitoneal; settings: in vivo

CCCC(C(N)=O)C(C)CC (stereo not given)
84 mg/kg: ED50 (Rattus norvegicus [1])

CCC(CC)COC(N)=O
Non-toxic: Activity (Mus musculus [13]) | Activity (Mus musculus [14]) | Activity (Mus musculus [16]) | Activity (Mus musculus [17]) | Activity (Mus musculus [18]) | Activity (Rattus norvegicus [24]) | Activity (Rattus norvegicus [27]) | Activity (Rattus norvegicus [28]) | Activity (Rattus norvegicus [29]) | Activity (Rattus norvegicus [30]) | Activity (Rattus norvegicus [31]) | Activity (Rattus norvegicus [32])
inactive: Activity (Mus musculus [2]) | Activity (Mus musculus [3]) | Activity (Mus musculus [5]) | Activity (Mus musculus [6]) | Activity (Mus musculus [7]) | Activity (Mus musculus [8]) | Activity (Mus musculus [10]) | Activity (Mus musculus [11]) | Activity (Mus musculus [12]) | Activity (Rattus norvegicus [19]) | Activity (Rattus norvegicus [20]) | Activity (Rattus norvegicus [21]) | Activity (Rattus norvegicus [22]) | Activity (Rattus norvegicus [23])
active: Activity (Mus musculus [4]) | Activity (Mus musculus [9])
Toxic: Activity (Mus musculus [15]) | Activity (Rattus norvegicus [25]) | Activity (Rattus norvegicus [26])

CC(C)(C)CCOC(N)=O
inactive: Activity (Mus musculus [2]) | Activity (Mus musculus [5])
active: Activity (Mus musculus [8]) | Activity (Mus musculus [33])
Toxic: Activity (Mus musculus [13]) | Activity (Mus musculus [14]) | Activity (Mus musculus [15]) | Activity (Rattus norvegicus [25]) | Activity (Rattus norvegicus [26])
Non-toxic: Activity (Rattus norvegicus [34]) | Activity (Rattus norvegicus [35]) | Activity (Rattus norvegicus [27]) | Activity (Rattus norvegicus [28]) | Activity (Rattus norvegicus [29]) | Activity (Rattus norvegicus [30]) | Activity (Rattus norvegicus [31]) | Activity (Rattus norvegicus [32])

CCCC(CCC)COC(=O)NC1CCCCC1
Non-toxic: Activity (Mus musculus [13]) | Activity (Mus musculus [16]) | Activity (Mus musculus [17]) | Activity (Mus musculus [18])
inactive: Activity (Mus musculus [2]) | Activity (Mus musculus [3]) | Activity (Mus musculus [4]) | Activity (Mus musculus [5]) | Activity (Mus musculus [6]) | Activity (Mus musculus [7]) | Activity (Mus musculus [8]) | Activity (Mus musculus [33]) | Activity (Mus musculus [9]) | Activity (Mus musculus [10]) | Activity (Mus musculus [11]) | Activity (Mus musculus [12])
